Test results as given in ChEMBL document CHEMBL4028915, “The Design and Development of a Potent and Selective Novel Diprolyl Derivative That Binds to the N-Domain of Angiotensin-I Converting Enzyme” (J Med Chem, 2018).

Tests used:
[1] = organism: Homo sapiens; assay: Selectivity ratio of Ki for human testis ACE delta36NJ mutant to Ki for human ACE Ndom389 mutant
Outline: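 Ki for each domain calculated from IC50 values obtained by Z-FHL hydrolysis assay (Ndom389 10 nM, tACE Δ36NJ 5 nM; 30 min room temperature preincubation, 15 min at 40 °C, OPA fluorescence ex 360/em 485 nm, triplicate). Ratio of C-domain Ki to N-domain Ki.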

[2] = Inhibition of human ACE Ndom389 mutant preincubated for 30 mins followed by Z-FHL substrate addition measured after 15 mins by fluorimetric method
Outline: (§1)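 Enzyme diluted from frozen stock to 10 nM (Ndom389, line 1) or 5 nM (tACE Δ36NJ, line 2) in 100 mM potassium phosphate pH 8.3, 300 mM NaCl, 10 μM ZnSO4, 1 mg/ml albumin. Compounds (10-fold series 100 μM–1 nM, then 9-point two-fold series) preincubated with enzyme 1:1, 30 min, room temperature. 1 mM Z-FHL added, 40 °C, 15 min. OPA/NaOH derivatisation, HCl quench. Fluorescence ex 360/em 485 nm, triplicate wells. IC50 from activity curves, converted to Ki.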

[3] = Inhibition of human testis ACE delta36NJ mutant preincubated for 30 mins followed by Z-FHL substrate addition measured after 15 mins by fluorimetric method; outline: as §1

Ratio Ki [1]	Ki [2] [nM]	Ki [3] [nM]	Structure (SMILES)
0.07	4.45	0.31	C[C@H](N[C@H](C(=O)O)[C@@H]1CCCN1C(=O)c1ccccc1)C(=O)N1CCC[C@H]1C(=O)O
2.39	70.3	168	C[C@H](N[C@H](C(=O)O)[C@@H]1CCCN1C(=O)[C@@H](N)Cc1ccccc1)C(=O)N1CCC[C@H]1C(=O)O
83.9	11.4	961	C[C@H](N[C@H](C(=O)O)[C@@H]1CCCN1C(=O)[C@@H](N)CC(=O)O)C(=O)N1CCC[C@H]1C(=O)O
1.81	9.63	17.4	C[C@H](N[C@H](C(=O)O)[C@@H]1CCCN1C(=O)[C@@H](N)CCC(=O)O)C(=O)N1CCC[C@H]1C(=O)O
0.14	16.9	2.29	C[C@H](N[C@H](C(=O)O)[C@@H]1CCCN1C(=O)c1ccc(C(=O)O)cc1)C(=O)N1CCC[C@H]1C(=O)O
0.16	279	44.4	C[C@H](N[C@H](C(=O)O)[C@@H]1CCCN1C(=O)CN)C(=O)N1CCC[C@H]1C(=O)O
0.07	3.37	0.22	C[C@H](N[C@H](C(=O)O)[C@@H]1CCCN1C(=O)c1ccc(N)cc1)C(=O)N1CCC[C@H]1C(=O)O
